Experimental data taken from paper PMC2674070 (Journal of immunology (Baltimore, Md. : 1950), 2009).
Ends that are not written are not given here.

Key:
H-2K^b = H-2K^b (Mus musculus, UniProt P01901); test: MHC peptide-binding assay, purified H-2K^b
Procedure, shortened: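 Radiolabelled (chloramine-T) reference peptide at 0.1-1 nM is incubated at room temperature for 2 days with purified MHC (1 µM to 1 nM), 1-3 µM human β2-microglobulin and protease inhibitors. MHC-peptide complexes are captured on plates coated with Y3 (anti-H-2K^b) antibody, and bound cpm are read by microscintillation counting. Test peptides are ≥95% pure by reverse-phase HPLC.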

H-2D^b = H-2D^b (Mus musculus, UniProt P01899); test: MHC peptide-binding assay, purified H-2D^b
Chain of H-2D^b (P01899 25-362): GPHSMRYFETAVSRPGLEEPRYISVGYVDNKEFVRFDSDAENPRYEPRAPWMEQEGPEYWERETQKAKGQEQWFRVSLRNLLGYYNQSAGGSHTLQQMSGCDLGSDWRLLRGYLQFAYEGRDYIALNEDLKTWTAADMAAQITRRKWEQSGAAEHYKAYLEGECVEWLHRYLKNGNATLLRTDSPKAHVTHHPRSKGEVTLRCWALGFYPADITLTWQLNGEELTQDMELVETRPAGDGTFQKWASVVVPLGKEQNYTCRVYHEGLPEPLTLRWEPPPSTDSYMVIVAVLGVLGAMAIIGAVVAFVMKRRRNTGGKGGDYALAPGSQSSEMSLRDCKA
Chain of H-2D^b (P61769 21-119, further chain): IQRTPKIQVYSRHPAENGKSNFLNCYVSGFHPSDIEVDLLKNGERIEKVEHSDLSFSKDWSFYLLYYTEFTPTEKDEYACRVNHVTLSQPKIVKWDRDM

Chain of H-2K^b (P61769 21-119): as the sequence (P61769 21-119, further chain) above
Chain of H-2K^b (P01901 22-369): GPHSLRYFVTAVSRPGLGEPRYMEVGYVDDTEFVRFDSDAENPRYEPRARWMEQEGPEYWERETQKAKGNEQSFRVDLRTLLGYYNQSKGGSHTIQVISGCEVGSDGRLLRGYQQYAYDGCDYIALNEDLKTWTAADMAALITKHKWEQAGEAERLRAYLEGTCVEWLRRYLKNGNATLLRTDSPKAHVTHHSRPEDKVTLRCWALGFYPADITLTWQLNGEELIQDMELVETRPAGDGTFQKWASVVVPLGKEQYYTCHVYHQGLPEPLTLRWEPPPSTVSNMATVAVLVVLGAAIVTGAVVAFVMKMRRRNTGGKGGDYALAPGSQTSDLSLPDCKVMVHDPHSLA

Compound | IC50 (H-2K^b) [nM] | IC50 (H-2D^b) [nM]
RMLINRFTM [NS5_237-245] | < 2000 | 
TAIANQATV [NS4B66-74] | < 2000 | 
MTMRCIGI [Epitope E-2-6] |  | < 2000
FSLGVLGM [NS2A8-15] | < 2000 | 
VSWTMKIL [Epitope E451-458] | 458 | < 2000
CC(C)C[C@H](NC(=O)[C@H](CO)NC(=O)[C@@H](NC(=O)[C@H](CC(N)=O)NC(=O)[C@@H](NC(=O)[C@H](CO)NC(=O)[C@@H](N)CO)C(C)C)C(C)C)C(=O)N[C@H](C(=O)O)[C@@H](C)O [NS4B59-66] | < 2000 | 
LAVTIMAIL [NS2A145-153] | < 2000 | 
RALIFILL [Epitope M60-67] |  | < 2000
